Hits are enriched below; roughly 2.1% of the tested compounds scored in any of these assays.
dFosB activator = enhances mouse delta FosB homodimer DNA binding. P13346. activation, % at 25 µM. AID 493131. purified delta FosB, TAMRA-CDK5 oligo fluorescence polarization; percent of positive-control signal above neutral wells. actives 0.99% (n = 340,000);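 active means mean activation above about 17%, with every replicate also reaching it, limit read from the data, passing the limit was not always enough; inconclusive means only one of the two conditions met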
SR-BI DiI inh = mouse SR-BI HDL lipid transfer inhibition; ldlA[mSR-BI] CHO cells, DiI-HDL uptake fluorescence, 3 h; AID 488896; inhibition, % at 12.5 µM; Q61009; actives 0.96% (n = 320,000);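 active means mean replicate inhibition of at least 70% and a set share of replicates each scoring 70 or more; inconclusive means meets just one of the two criteria; inactive means fails both criteria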;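 further: 0% = median of neutral control wells and 100% = median of positive control wells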
SR-BI DiI-HDL act = SR-BI HDL lipid transfer activation; CHO ldlA[mSR-BI] cells, DiI-HDL uptake fluorescence, 3 h; 100 = double the neutral-control signal; activation, % at 12.5 µM; actives 0.096% (n = 320,000); AID 504775;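 active means mean replicate activation of at least 60% and every replicate at or above 60%; inconclusive means mean or all-replicate condition met, but not both; inactive means mean below 60% and not all replicates reaching 60%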;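 further: 0% = median plate neutral-control signal and 100% = twice that signal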
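Material: SR-BI-overexpressing, LDLR-lacking CHO cells; schedule: compound exposure 3 h, 37 °C; reagent: DiI-labelled HDL at 10 µg/mL final; technique: bottom-read fluorescence, 550/595 nm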
PKA-R1A act = activators of PKA-R1A complex; P00514+P68181; PKA-R1A dissociation, Cy5-IP20 fluorescence polarization; scaled: DMSO 0%, 113 µM cGMP 100%; activation, % at 11.4 µM; actives 0.083% (n = 340,000); AID 504707;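 active means percent activation above the mean of all tested compounds plus 3 SD, cut at about 19% in these data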;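 further: higher means more PKAc released from R1A so a rise in polarization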
CDK5 p35 inh = blocks human CDK5/p35 kinase activity; Recombinant CDK5/p35, ADP-Glo luminescence, 60 min; AID 488839; Q00535+Q15078; inhibition, % at 10 µM; actives 0.01% (n = 330,000);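 active means highest replicate inhibition of at least 50% and at least 75% of replicates reaching 50%; inconclusive means only one of the two criteria met; inactive means both criteria failed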;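 further: plate controls were DMSO neutral control for no effect and GW8510 at 10 µM for full effect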
Target sequence (Q00535 whole entry, looked up): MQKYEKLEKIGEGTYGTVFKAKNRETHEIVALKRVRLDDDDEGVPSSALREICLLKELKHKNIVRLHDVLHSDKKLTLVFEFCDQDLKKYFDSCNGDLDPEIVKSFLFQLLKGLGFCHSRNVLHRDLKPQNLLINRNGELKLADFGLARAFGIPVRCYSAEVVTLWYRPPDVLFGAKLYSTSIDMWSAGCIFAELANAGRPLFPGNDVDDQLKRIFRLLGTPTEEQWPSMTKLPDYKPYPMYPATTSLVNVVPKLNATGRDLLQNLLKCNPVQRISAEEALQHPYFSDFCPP
Target sequence (Q15078 whole entry, looked up): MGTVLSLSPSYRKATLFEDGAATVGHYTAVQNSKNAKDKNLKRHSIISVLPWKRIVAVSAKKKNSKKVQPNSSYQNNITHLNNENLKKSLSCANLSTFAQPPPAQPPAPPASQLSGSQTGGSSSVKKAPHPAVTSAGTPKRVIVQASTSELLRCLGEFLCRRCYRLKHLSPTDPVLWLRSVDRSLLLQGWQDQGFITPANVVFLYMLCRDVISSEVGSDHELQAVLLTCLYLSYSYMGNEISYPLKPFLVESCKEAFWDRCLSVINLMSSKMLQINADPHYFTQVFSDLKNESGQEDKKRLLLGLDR
PKA-R2B act = activates the human PKA-R2B holoenzyme complex | PKA-R2B holoenzyme dissociation, Cy5-IP20 fluorescence polarization; R2B truncated from residue 108, S112A mutant; 0% DMSO only, 100% 113 µM cGMP | P22694+P31323 | actives 0.079% (n = 340,000) | activation, % at 11.4 µM | AID 504700;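 active means activation above a cutoff set at the mean over all compounds plus 3 SD, cut at about 18% in these data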;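 further: higher means more holoenzyme dissociation and a rise in polarization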
Numbers without * were called inactive; ? = inconclusive; / = not tested or not shown.

SMILES	dFosB activator	SR-BI DiI inh	SR-BI DiI-HDL act	PKA-R1A act	CDK5 p35 inh	PKA-R2B act
CC(=O)Nc1ccc(NC(=O)CNC(=O)c2cccc(C)c2)cc1	-4.9	2.9	-2.9	-6.9	-2.0	-2.3
Cc1ccc(-c2nn(-c3ccccc3)c3[nH]c(=O)c(CNCc4ccccc4)cc23)cc1	21.4*	34.7	-34.7	5.6	2.5	-10.9
CC(=O)Nc1cccc(NC(=O)c2cc(-c3cccnc3)nc3ccc(Br)cc23)c1	-17.2	32.5	-32.5	5.2	-0.8	-2.1
COc1cc(OC)c(NC(=O)CCNC(=O)Cn2cnc3ccccc3c2=O)cc1Cl	0.4	18.8	-18.8	-5.4	-1.4	0.3
Cc1cccc(NS(=O)(=O)c2ccc3[nH]c(=O)cc(C(=O)OC(C)C(=O)Nc4ccc([N+](=O)[O-])cc4)c3c2)c1 (stereo not drawn)	8.1	-33.2	33.2	2.3	2.3	-7.5
O=Nc1c(-c2c(O)[nH]c3cc(Br)ccc23)[nH]c2ccccc12	-5.5	118.2*	-118.1	-12.8	5.4	-5.1
Cc1ccc(S(=O)(=O)N2CCN(C(=O)COC(=O)c3cc([N+](=O)[O-])ccc3NCCO)CC2)c(C)c1	-9.2	79.3*	-79.3	-2.3	-6.2	-5.7
CCN(CC)S(=O)(=O)c1cccc(C(=O)Nc2cc(C)cc(C)c2)c1	-9.7	76.7*	-76.7	-11.6	-0.7	-11.7
CN(/N=C\c1ccc(O)c(O)c1)c1nc(-c2ccccc2)cc(-c2ccccc2)n1	-24.6	112.0*	-112.0	2.8	-1.5	-3.6
O=C(NNC(=O)c1ccccc1O)c1ccc(-c2ccc([N+](=O)[O-])cc2)o1	1.5	120.6*	-120.6	-1.6	1.8	-26.4
CC1CCN(c2ccc(NC(=O)c3ccc(Br)o3)cc2)CC1	2.5	13.0	-13.0	-2.0	0.8	-15.5
COc1ccc(C(=O)c2c(-c3ccc(OC)cc3)oc3ccc(-c4cc(OC)c(OC)c(OC)c4)cc23)cc1	-3.8	73.3*	-73.3	2.0	-0.7	-3.3
C=CCN1C(=O)c2ccc(C(=O)N(C)CC(=O)Nc3cccc(F)c3)cc2C1=O	-9.1	-22.2	22.2	-7.6	-2.4	-7.3
COc1cc(OC)cc(C(=O)Nc2nc3ccc(S(C)(=O)=O)cc3s2)c1	-7.4	69.7	-69.7	-6.1	0.9	-8.3
CCOc1ccc(C2c3[nH]c4ccccc4c3C[C@H]3C(=O)N(C4CCN(Cc5ccccc5)CC4)CC(=O)N23)cc1OC (stereo partly drawn)	34.7*	-41.4	41.4	6.6	0.2	-0.3
COc1ccc(/C=C/C(=O)NCC(=O)N/N=C/c2cc(Br)ccc2OC)cc1	3.0	78.4*	-78.4	2.8	-3.3	-7.4
CC(=O)c1sc(NC(=O)c2cc(=O)c3ccccc3o2)nc1C	-0.9	17.0	-17.0	-9.6	0.1	-3.9
CN=c1scc(C)n1/N=C/c1cc(Br)c(O)c(Br)c1	2.6	-13.4	13.4	-12.9	-0.3	-1.9
O=c1ccc2cc3c([nH]c4ccc(Br)cc43)oc-2c1O	-10.7	87.8*	-87.8	-0.1	12.1	-5.8
COc1cccc(-c2c(C(=O)N/N=C/c3sccc3C)nnn2-c2nonc2N)c1	12.4	?	-70.4	-8.4	/	-6.0
C[C@]12c3[nH]c4cc(-c5ccco5)ccc4c3CCN1C(=O)[C@@H](CC(=O)NCCCn1ccnc1)C[C@@H]2C(=O)N1CCOCC1	5.5	4.7	-4.7	2.3	0.5	1.8
CC[C@]12c3[nH]c4cc(CCC(=O)N(C)C)ccc4c3CCN1C(=O)[C@@H](CC(=O)NCc1cccc(C(F)(F)F)c1)C[C@@H]2C(=O)N1CCN(C(=O)C2CC2)CC1	-14.1	-5.3	5.3	1.8	-0.6	4.1
CCN1CCN(Cc2ccc(NC(=O)c3ccc(C)c(NC(=O)C4=NN(c5ccccc5)C(=O)C4)c3)cc2C(F)(F)F)CC1	66.3*	44.1	-44.1	-8.7	-0.3	-2.0
CCCN(C(=O)COC(=O)CCOc1ccc(C)cc1)c1c(N)n(Cc2ccccc2)c(=O)[nH]c1=O	9.2	7.2	-7.2	-7.2	-1.1	-1.6
O=C(NNC(=O)c1ccccc1O)c1ccc(Cl)c(S(=O)(=O)N2CCCCC2)c1	-6.7	102.9*	-102.9	-6.4	-3.2	0.5
SMILES	dFosB activator	SR-BI DiI inh	SR-BI DiI-HDL act	PKA-R1A act	CDK5 p35 inh	PKA-R2B act
O=C(Nc1cccc(S(=O)(=O)N2CCOCC2)c1)C1CCCCN1S(=O)(=O)c1ccccc1 (stereo not drawn)	-10.1	-11.5	11.5	-13.0	-1.6	-7.0
O=C(Nc1ccncc1)C1c2ccccc2Oc2ccccc21	0.3	-15.6	15.6	-3.5	-0.3	-1.8
O=C(Nc1ccc(N2CCCC2)cc1)c1cc(Cl)ccc1Cl	134.8*	40.5	-40.5	5.6	-0.6	0.5
Cc1cc(N2CCN(C(=O)c3ccco3)CC2)n2ncnc2n1	1.9	-8.7	8.7	-1.0	-1.6	1.4
COc1cccc(/C=N/NC(=O)c2c(C)nc3ccc(Br)cn23)c1O	9.2	100.3*	-100.3	-5.3	2.9	-15.3
Cc1ccc(S(=O)(=O)N2CCN(C(=O)COC(=O)c3ccc([N+](=O)[O-])o3)CC2)c(C)c1	-7.5	11.3	-11.3	7.7	-1.6	5.2
Cc1nn(Cc2ccccc2)c(C)c1C(=O)N1CCN(S(=O)(=O)/C=C/c2ccccc2)CC1	-12.1	7.3	-7.3	-0.8	-0.8	-2.8
COc1ccc(CNC(=O)COc2ccc(Br)c(C)c2)cc1	2.2	-3.4	3.4	1.3	-2.3	-1.5
COc1ccc(N2C(=O)CSC2c2ccccc2F)c(OC)c1 (stereo not drawn)	-0.1	-24.6	24.6	-8.8	0.1	-10.0
COc1cc(/C=C\C(=O)NCc2ccc3[nH]c(C)cc3c2)cc(OC)c1OC	4.9	75.5*	-75.5	-0.9	1.7	-10.6
CC(=O)Nc1cccc(NC(=O)c2cc(-c3cccnc3)nc3ccc(Cl)cc23)c1	-13.0	73.3*	-73.3	-5.3	0.1	-9.1
CC[C@]1(C(=O)OC)[C@H]2C(=O)N(C)C(=O)[C@H]2[C@H]2CN=C(SCc3ccc(C)cc3)N21	-4.8	-16.0	16.0	-2.8	0.4	-3.9
COc1cc(Cl)c(C)cc1NC(=O)CSc1ccc(C)cc1	-0.6	30.8	-30.8	3.0	-0.5	-7.8
CN(C)CCNc1ccc(CO)c2oc3ccc(O)cc3c(=O)c12	25.6*	4.4	-4.4	-4.8	1.0	-3.6
O=C(Nc1ccc(-c2noc(CCc3ccccc3)n2)cc1)c1cccnc1	-5.7	7.4	-7.4	-8.8	-0.2	2.0
CCn1c2ccccc2c2cc(NC(=O)c3cccc([N+](=O)[O-])c3)ccc21	-10.1	80.3*	-80.3	0.5	0.7	-5.3
O=C(Cc1ccc(NC(=O)C2CCCN(C(=O)C3CCCC3)C2)cc1)Nc1cccc(C(=O)N2CCCCC2)c1 (stereo not drawn)	1.7	73.3*	-73.3	-8.7	-2.3	-3.3
CCOc1ccccc1N1CC(C(=O)NCCC2=CCCCC2)CC1=O (stereo not drawn)	-2.0	62.8	-62.8	-7.9	-5.0	-9.6
CCn1c(=O)c(C(=O)NCc2ccccc2)c(O)c2ccccc21	0.4	-10.6	10.6	-14.0	1.8	0.8
Cc1ccc(-c2nn(-c3cc(N4CCNCC4)ccc3[N+](=O)[O-])c(=O)c3ccccc23)cc1	35.0*	0.0	0.0	-5.8	0.6	-5.3
